Measured values: ChEMBL document CHEMBL1687821, “In vivo and in vitro efficacy of chloroquine against Plasmodium malariae and P. ovale in Papua, Indonesia” (Antimicrob Agents Chemother, 2011)

How the values were obtained:
Plasmodium malariae [1] = test: Antimalarial activity against Plasmodium malariae in patients assessed as parasite reduction ratio at 25 mg/kg, po after 48 hrs; assay type: functional
Outline: (§1)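 Oral chloroquine tablets (150 mg base each) at 25 mg/kg over 3 days, all doses supervised; dose repeated once if vomited within 60 min. Parasitemia counted on Giemsa-stained thick films as parasites per 200 WBCs by an expert microscopist. Reduction ratio taken at 48 h.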

Plasmodium ovale [2] = test: Antimalarial activity against Plasmodium ovale in patients assessed as parasite reduction ratio at 25 mg/kg, po after 48 hrs; assay type: functional; outline: as §1
Plasmodium malariae [3] = test: Antimalarial activity against Plasmodium malariae trophozoite stage infected in red blood cells in presence of AB+ human serum by drug susceptibility assay; assay type: functional, organism-based
Outline: (§2)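 Field isolates from venous blood, leukocytes removed on CF11 column. Modified WHO schizont-maturation microtest at 2% hematocrit in McCoy's 5A with 20% AB+ serum, 11 twofold dilutions (chloroquine top 5,910 nM). Candle jar, 37.5°C, 15–56 h, stopped at >40% schizonts in the drug-free control. Schizonts (≥5 chromatin dots) per 200 asexual parasites, normalized to control. IC50 from inhibitory sigmoid Emax fit. Isolates grouped by predominant stage at start.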

Plasmodium ovale [4] = test: Antimalarial activity against Plasmodium ovale ring stage infected in red blood cells in presence of AB+ human serum by drug susceptibility assay; assay type: functional; outline: as §2
Plasmodium ovale [5] = test: Antimalarial activity against Plasmodium ovale trophozoite stage infected in red blood cells in presence of AB+ human serum by drug susceptibility assay; assay type: functional; outline: as §2
Plasmodium malariae [6] = test: Antimalarial activity against Plasmodium malariae ring stage infected in red blood cells in presence of AB+ human serum by drug susceptibility assay; assay type: functional, organism-based; outline: as §2

Which Ratio (Plasmodium malariae [1]) does the source give for CCN(CC)CCCC(C)Nc1ccnc2cc(Cl)ccc12 (stereo not drawn) [CHLOROQUINE] here?
The Ratio was 86.

And the Ratio (Plasmodium ovale [2])?
The Ratio was 150.

What about the IC50 (Plasmodium malariae [3]) of the same compound?
Its IC50 is 128 nM.

And the IC50 (Plasmodium ovale [4])?
Its IC50 is 7.8 nM.

What about the IC50 (Plasmodium ovale [5]) of the same compound?
Its IC50 is 23.2 nM.

And the IC50 (Plasmodium malariae [6])?
Its IC50 is 14 nM.

For CCN(CC)Cc1cc(Nc2ccnc3cc(Cl)ccc23)ccc1O, which IC50 (Plasmodium malariae [3]) is on record?
Its IC50 is 19.1 nM.

What about the IC50 (Plasmodium ovale [4]) of the same compound?
Its IC50 is 4.3 nM.

What about the IC50 (Plasmodium malariae [6]) of the same compound?
Its IC50 is 21.7 nM.

With C[C@H]1[C@H](OC(=O)CCC(=O)O)O[C@@H]2O[C@@]3(C)CC[C@H]4[C@H](C)CC[C@@H]1[C@@]24OO3 [ARTESUNATE] as the compound, how does the IC50 (Plasmodium malariae [3]) read?
The IC50 was 2.84 nM.

What about the IC50 (Plasmodium ovale [4]) of the same compound?
Its IC50 is 1.16 nM.

And the IC50 (Plasmodium ovale [5])?
The IC50 was 1.28 nM.

And the IC50 (Plasmodium malariae [6])?
Its IC50 is 1.77 nM.

For OC(c1cc(C(F)(F)F)nc2c(C(F)(F)F)cccc12)C1CCCCN1 (stereo not drawn) [MEFLOQUINE], which IC50 (Plasmodium malariae [3]) is on record?
Its IC50 is 46.9 nM.

What about the IC50 (Plasmodium ovale [4]) of the same compound?
Its IC50 is 23.8 nM.

And the IC50 (Plasmodium malariae [6])?
Its IC50 is 36.8 nM.

Which IC50 (Plasmodium malariae [3]) does the source give for Clc1ccc2c(N3CCN(CCCN4CCN(c5ccnc6cc(Cl)ccc56)CC4)CC3)ccnc2c1 [PIPERAQUINE] here?
The IC50 was 38.4 nM.

And the IC50 (Plasmodium ovale [4])?
The IC50 was 10.2 nM.

What about the IC50 (Plasmodium ovale [5]) of the same compound?
The IC50 was 7.57 nM.

And the IC50 (Plasmodium malariae [6])?
The IC50 was 29 nM.

COc1ccc2nc3cc(Cl)ccc3c(Nc3cc(CN4CCCC4)c(O)c(CN4CCCC4)c3)c2n1 [PYRONARIDINE] was tested. Which IC50 (Plasmodium malariae [3]) did it give?
Its IC50 is 7.8 nM.

And the IC50 (Plasmodium ovale [4])?
The IC50 was 0.72 nM.

And the IC50 (Plasmodium malariae [6])?
Its IC50 is 4.1 nM.
